In general, half-life refers to how long it takes for the measured level to halve. Lower therefore signals rapid decline. A word on the share remaining: it is what is left of the initial amount, in per cent. Lower therefore signals a greater loss.

The nature of data set [1]: Metabolic stability in mouse plasma. In kind it is in vitro ADME. In outline:
(§1)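 Test compound (100 μM stock in methanol) added to 1 μM final in plasma or brain homogenate (1:3 brain:PBS, w/v) and incubated at room temperature. Sampled at 15 and 30 min and 1, 2 and 4 h; time-zero samples pre-quenched with methanol. Proteins were methanol-precipitated; supernatant evaporated, reconstituted in 0.1% formic acid and analysed by LC/MS/MS. Duplicates per time point; results expressed as % of time 0.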

Data set [2] in a line: Radiolabel distribution study of 3H-P8 after IV or IN delivery. In kind it is in vivo. As to conditions: rat. In outline:
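Adult male SD rats (n = 6/route) were anaesthetised with ketamine/xylazine/acepromazine. They received 0.5 mg test compound plus 60 μCi tritiated label in 60 μL over 18 min, either by IV infusion or by IN drops to alternating nares every 2 min while supine. Blood was drawn 10 and 20 min after dosing ended. At 30 min: cardiac puncture, saline perfusion, then tissue scintillation counting. Concentrations were derived from DPM, tissue weight and specific activity; values beyond 2 SD were excluded as outliers.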

Data set [3] in a line: Metabolic stability in human plasma. Format: in vitro ADME. The essentials:
as §1

Data set [4] can be described thus: Metabolic stability in human brain homogenate. In kind it is in vitro ADME. In outline:
as §1

Data set [5] in a line: Metabolic stability in mouse brain homogenate. Format: in vitro ADME. The essentials:
as §1

Where no end group is shown, it is not given here. Some results are limits rather than exact numbers.

Turning to DEEEDEEL [P8, DEEEDEEL], the half-life in data set [1] is more than 4 h; in data set [3] it was more than 2 h; in data set [4] (human brain homogenate, 1μM P8, room temperature) it was 2 h. Further, the amount remaining at 2 h, 1 μM in data set [1] came out at 100%; in data set [3], 63.1%; in data set [4] (human, brain homogenate) it was 51.4%; in data set [5], 49.2%. Moreover, in data set [2], the “improvement of brain targeting, IN compared to IV delivery” value is given as “approximately 4 fold”.
